{"source": "ChEMBL document CHEMBL4251598", "about": "“Development of novel bis-pyrazole derivatives as antitumor agents with potent apoptosis induction effects and DNA damage” (Eur J Med Chem, 2018)", "key": {"SMMC-7721 [1]": {"system": "SMMC-7721", "assay": "Antiproliferative activity against human SMMC7721 cells after 72 hrs by MTT assay", "assay_type": "functional, cell-based", "conditions": "SMMC-7721, 72 h", "summary_of_the_method": "(§1)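 Cells in DMEM with 10% FBS, 10^4 cells/mL, adhered overnight at 37 °C, 5% CO2. Treated in triplicate with a range of concentrations for 72 h. MTT (5 mg/mL solution) added for the last 4 h, formazan dissolved in DMSO, absorbance read at 570 nm. IC50 calculated from percent inhibition. Mean ± SD of three independent experiments.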"}, "HCT-116": {"system": "HCT-116", "assay": "Antiproliferative activity against human HCT116 cells after 72 hrs by MTT assay", "assay_type": "functional, cell-based", "conditions": "HCT-116, 72 h", "summary_of_the_method": "as §1"}, "SMMC-7721 [2]": {"system": "SMMC-7721", "assay": "Induction of apoptosis in human SMMC7721 cells assessed as apoptotic cells at 0.2 uM after 72 hrs by FITC-Annexin-V/7AAD/propidium iodide staining based flow cytometry relative to control", "assay_type": "functional", "summary_of_the_method": "(§2)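 SMMC-7721 cells cultured overnight, then treated in triplicate with 0.2, 0.8 or 3.2 μM, vehicle, or ADM (3.2 μM) for 72 h. Stained with annexin V and PI (methods section: APC-annexin V/7-AAD) for 15 min at room temperature. Mean ± SD of three independent experiments.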"}, "SMMC-7721 [3]": {"system": "SMMC-7721", "assay": "Induction of apoptosis in human SMMC7721 cells assessed as apoptotic cells at 0.8 uM after 72 hrs by FITC-Annexin-V/7AAD/propidium iodide staining based flow cytometry relative to control", "assay_type": "functional", "summary_of_the_method": "as §2"}, "SMMC-7721 [4]": {"system": "SMMC-7721", "assay": "Induction of apoptosis in human SMMC7721 cells assessed as increase in Bax expression after 72 hrs by Western blot analysis", "assay_type": "functional, cell-based", "summary_of_the_method": "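Sub-confluent SMMC-7721 cells treated with vehicle, compound or ADM at indicated concentrations for 72 h. Lysed on ice in NP-40/deoxycholate/SDS buffer with PMSF and leupeptin. Up to 50 µg protein run on SDS-PAGE, transferred to PVDF and probed with specific antibodies; ECL detection. Bands quantified by densitometry relative to β-actin, mean ± SD of three experiments.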"}, "SMMC-7721 [5]": {"system": "SMMC-7721", "assay": "Induction of DNA double stranded breaks in human SMMC7721 cells assessed as increase in H2AX phosphorylation at S139 after 72 hrs by Western blot analysis", "assay_type": "functional, cell-based", "summary_of_the_method": "(§3)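 SMMC-7721 cells treated with vehicle, compound at 0.2, 0.8 or 3.2 μM, or ADM for 72 h. Lysates immunoblotted for H2AX pS139, p-p53 (Ser15), total p53 and β-actin, with ECL detection. Signals quantified by densitometry relative to β-actin, mean ± SD of three experiments.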"}, "[6]": {"target": "Cellular tumor antigen p53 (Homo sapiens) (UniProt P04637)", "sequence (P04637 whole entry, looked up)": "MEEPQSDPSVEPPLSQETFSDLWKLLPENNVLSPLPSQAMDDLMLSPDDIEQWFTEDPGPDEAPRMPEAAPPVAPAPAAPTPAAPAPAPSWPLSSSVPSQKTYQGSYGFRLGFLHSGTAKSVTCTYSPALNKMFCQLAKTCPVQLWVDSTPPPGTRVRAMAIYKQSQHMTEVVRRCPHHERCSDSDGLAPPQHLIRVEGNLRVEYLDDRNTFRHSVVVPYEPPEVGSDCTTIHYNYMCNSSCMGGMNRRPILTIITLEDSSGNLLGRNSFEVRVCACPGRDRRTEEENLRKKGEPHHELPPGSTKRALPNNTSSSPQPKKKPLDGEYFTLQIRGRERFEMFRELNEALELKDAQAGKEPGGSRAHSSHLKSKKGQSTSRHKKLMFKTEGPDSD", "assay": "Induction of p53 phosphorylation at Ser15 in human SMMC7721 cells after 72 hrs by Western blot analysis", "assay_type": "cell-based", "summary_of_the_method": "as §3"}, "SMMC-7721 [7]": {"system": "SMMC-7721", "assay": "Antitumor activity against human SMMC7721 cells xenografted in BALB/c mouse assessed as tumor growth inhibition at 30 mg/kg, ip measured after 19 days relative to control", "assay_type": "functional", "conditions": "SMMC-7721, ip, 456 h, read-out: TGI", "summary_of_the_method": "(§4)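 Female BALB/c nude mice, 5-6 weeks old, inoculated subcutaneously with 10^6 SMMC-7721 cells. At 50-100 mm³ tumours, mice were randomized to ip compound (15 or 30 mg/kg), ADM (15 mg/kg) or vehicle, n = 6 per group. Caliper volume ½(L×W²) measured every 3 days to day 19, with body weight monitored. Tumours excised and weighed at the end.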"}, "Mus musculus [8]": {"system": "Mus musculus", "assay": "Toxicity in BALB/c mouse xenografted with human SMMC7721 cells assessed as effect on body weight at 15 to 30 mg/kg, ip measured after 19 days", "assay_type": "organism-based", "conditions": "in vivo, 456 h", "summary_of_the_method": "as §4"}, "SMMC-7721 [9]": {"system": "SMMC-7721", "assay": "Antitumor activity against human SMMC7721 cells xenografted in ip dosed BALB/c mouse assessed as tumor growth inhibition measured every 3 days up to 19 days post dose", "assay_type": "functional, organism-based", "summary_of_the_method": "as §4"}, "Mus musculus [10]": {"system": "Mus musculus", "assay": "Acute toxicity in ICR mouse assessed as effect on eating behaviour at 200 mg/kg, ip measured up to 14 days post dose", "assay_type": "organism-based", "conditions": "in vivo, 336 h", "summary_of_the_method": "(§5)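 Female ICR mice, 10 per group, single intraperitoneal injection at 488.3, 390.6, 312.5, 250 or 200 mg/kg, or vehicle control. Survival, eating, drinking, body weight and activity were monitored for up to 14 days after dosing. MTD was defined as the highest dose giving no drug-related moribund state or death, with temporary body-weight loss within 20%. LD50 was calculated from mortality.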"}, "Mus musculus [11]": {"system": "Mus musculus", "assay": "Acute toxicity in ICR mouse assessed as effect on animal activity at 200 mg/kg, ip measured up to 14 days post dose", "assay_type": "organism-based", "conditions": "in vivo, 336 h", "summary_of_the_method": "as §5"}, "Mus musculus [12]": {"system": "Mus musculus", "assay": "Acute toxicity in ICR mouse assessed as mouse mortality level at 200 to 250 mg/kg, ip measured on day 4 post dose", "assay_type": "organism-based", "conditions": "in vivo", "summary_of_the_method": "as §5"}}}
{"smiles": "COc1ccc(Oc2c(/C=N\\OCc3c(Cl)c(-c4ccc(Cl)cc4)nn3C)c(C)nn2C)cc1", "values": [{"measurement": "IC50", "setting": "SMMC-7721 [1]", "result": 0.76, "unit": "µM"}, {"measurement": "IC50", "setting": "HCT-116", "result": 1.26, "unit": "µM"}, {"measurement": "Activity", "setting": "SMMC-7721 [2]", "result": 29.6, "unit": "%"}, {"measurement": "Activity", "setting": "SMMC-7721 [3]", "result": 49.2, "unit": "%"}, {"measurement": "Activity", "setting": "SMMC-7721 [4]", "result": "Dose-dependent effect"}, {"measurement": "Activity", "setting": "SMMC-7721 [5]", "result": "Dose-dependent effect"}, {"measurement": "Activity", "setting": "[6]", "result": "Dose-dependent effect"}, {"measurement": "inhibition in vivo at 30 mg/kg", "setting": "SMMC-7721 [7]", "result": 65.3, "unit": "%"}, {"measurement": "Activity", "setting": "Mus musculus [8]", "result": "Non-Toxic"}, {"measurement": "TGI", "setting": "SMMC-7721 [9]", "result": "Dose-dependent effect"}, {"measurement": "Activity", "setting": "Mus musculus [10]", "result": "Non-Toxic"}, {"measurement": "Activity", "setting": "Mus musculus [11]", "result": "Non-Toxic"}, {"measurement": "Activity", "setting": "Mus musculus [12]", "result": "Non-Toxic"}]}
